Data taken from ChEMBL document CHEMBL1909500, “Synthesis and in vitro anticancer activity of 6,7-methylenedioxy (or 5-hydroxy-6-methoxy)-2-(substituted selenophenyl)quinolin-4-one analogs” (Eur J Med Chem, 2011).
The source made the active and inactive calls. The rule behind the calls is not given here.

How the values were obtained:
SNB-75 = assay: Anticancer activity against human SNB75 cells after 48 hrs by MTT assay; assay type: functional; settings: SNB-75, 48 h
TK-10 = assay: Anticancer activity against human TK10 cells after 48 hrs by MTT assay; assay type: functional; settings: TK-10, 48 h
HL-60(TB) = assay: Anticancer activity against human HL-60(TB) cells after 48 hrs by MTT assay; assay type: functional; settings: HL-60, 48 h
U-251 = assay: Anticancer activity against human U251 cells after 48 hrs by MTT assay; assay type: functional; settings: U-251, 48 h
HL-60 [1] = assay: Cell cycle arrest in human HL60 assessed as cell accumulation in G2/M phase at 1 uM after 24 hrs pretreated with pan-caspase inhibitor z-VAD-fmk for 3 hrs by propidium iodide staining-based flow cytometric analysis; assay type: functional; set-up: scale not given: the % may be the effect or the level left
How it was run: (§1)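 HL-60 cells were preincubated for 3 h with or without the pan-caspase inhibitor z-VAD-fmk, then co-exposed to compound at 1 μM for 24 h. Cells were washed in PBS and fixed overnight in ice-cold 70% ethanol at −20 °C. They were stained for 30 min in the dark with propidium iodide 4 μg/mL, 0.1 mg/ml RNase and 1% Triton X-100. DNA content was read on a FACScan flow cytometer.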

NCI-H226 = assay: Anticancer activity against human NCI-H226 cells after 48 hrs by MTT assay; assay type: functional; settings: NCI-H226, 48 h
786-0 = assay: Anticancer activity against human 786-0 cells after 48 hrs by MTT assay; assay type: functional; settings: 786-0, 48 h
HL-60 [2] = assay: Cell cycle arrest in human HL60 assessed as cell accumulation in Sub-G1 phase at 1 uM after 24 hrs pretreated with pan-caspase inhibitor z-VAD-fmk for 3 hrs by propidium iodide staining-based flow cytometric analysis; assay type: functional; set-up: scale not given: the % may be the effect or the level left; how it was run: as §1
NCI-H322M = assay: Anticancer activity against human NCI-H322M cells after 48 hrs by MTT assay; assay type: functional
DU-145 = assay: Anticancer activity against human DU145 cells after 48 hrs by MTT assay; assay type: functional; settings: DU-145, 48 h
NCI-H460 = assay: Anticancer activity against human NCI-H460 cells after 48 hrs by MTT assay; assay type: functional; settings: NCI-H460, 48 h
K562 = assay: Anticancer activity against human K562 cells after 48 hrs by MTT assay; assay type: functional; settings: K562, 48 h
HL-60 [3] = assay: Induction of cell cycle arrest at G2/M phase in human HL60 cells assessed as decrease in CDK1 protein expression after 24 hrs by Western blot analysis; assay type: functional, cell-based
How it was run: (§2)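 HL-60 cells at 2 × 10⁵/mL were exposed to the indicated concentrations for 24 h, washed in PBS and lysed for total protein. Immunoblots used HRP-linked secondary antibodies with ECL detection. Cyclin B1, CDK1, caspase-3 (17 kDa active form) and PARP (85 kDa fragment) were quantified and normalised to β-actin.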

SK-OV-3 = assay: Anticancer activity against human SKOV3 cells after 48 hrs by MTT assay; assay type: functional; settings: SK-OV-3, 48 h
SF-295 = assay: Anticancer activity against human SF295 cells after 48 hrs by MTT assay; assay type: functional; settings: SF-295, 48 h
OVCAR-8 = assay: Anticancer activity against human OVCAR8 cells after 48 hrs by MTT assay; assay type: functional; settings: OVCAR-8, 48 h
SF-268 = assay: Anticancer activity against human SF268 cells after 48 hrs by MTT assay; assay type: functional; settings: SF-268, 48 h
HL-60 [4] = assay: Cell cycle arrest in human HL60 assessed as cell accumulation in S phase at 1 uM after 24 hrs pretreated with pan-caspase inhibitor z-VAD-fmk for 3 hrs by propidium iodide staining-based flow cytometric analysis; assay type: functional; set-up: scale not given: the % may be the effect or the level left; how it was run: as §1
HL-60 [5] = assay: Cell cycle arrest in human HL60 assessed as cell accumulation in G2/M phase at 1 uM after 24 hrs by propidium iodide staining-based flow cytometric analysis; assay type: functional; how it was run: as §1
[6] = Anticancer activity against human Hs 578T cells after 48 hrs by MTT assay; assay type: functional
HL-60 [7] = assay: Induction of apoptosis in human HL60 cells assessed as caspase-3 activation at 0.1 to 1.0 uM after 24 hrs by Western blot analysis; assay type: functional, cell-based; how it was run: as §2
LOX IMVI = assay: Anticancer activity against human LOXIMVI cells after 48 hrs by MTT assay; assay type: functional
KM12 = assay: Anticancer activity against human KM12 cells after 48 hrs by MTT assay; assay type: functional; settings: KM12, 48 h
M14 = assay: Anticancer activity against human M14 cells after 48 hrs by MTT assay; assay type: functional; settings: M14, 48 h
ACHN = assay: Anticancer activity against human ACHN cells after 48 hrs by MTT assay; assay type: functional
NCI-H522 = assay: Anticancer activity against human NCI-H522 cells after 48 hrs by MTT assay; assay type: functional; settings: NCI-H522, 48 h
CAKI-1 = assay: Anticancer activity against human Caki1 cells after 48 hrs by MTT assay; assay type: functional; settings: CAKI-1, 48 h
UACC-62 = assay: Anticancer activity against human UACC62 cells after 48 hrs by MTT assay; assay type: functional; settings: UACC-62, 48 h
MDA-MB-231 = assay: Anticancer activity against human MDA-MB-231 cells after 48 hrs by MTT assay; assay type: functional; settings: MDA-MB-231, 48 h
MCF7 = assay: Anticancer activity against human MCF7 cells after 48 hrs by MTT assay; assay type: functional; settings: MCF7, 48 h
T47D = assay: Anticancer activity against human T47D cells after 48 hrs by MTT assay; assay type: functional
[8] = read-out: pLC50 (the source's name) (converted)

Structure (SMILES): Cc1ccc(-c2cc(=O)c3cc4c(cc3[nH]2)OCO4)[se]1
- GI50 (SNB-75): 275 nM
- CC50 (SNB-75; [8]): > 100000 nM
- TGI (SNB-75; read-out: pTGI): > 100000 nM
- GI50 (TK-10): 10000 nM
- CC50 (TK-10; [8]): > 100000 nM
- TGI (TK-10; read-out: pTGI): > 100000 nM
- GI50 (HL-60(TB)): 204 nM
- CC50 (HL-60(TB); [8]): 933 nM
- TGI (HL-60(TB); read-out: pTGI (converted)): 437 nM
- GI50 (U-251): 339 nM
- CC50 (U-251; [8]): > 100000 nM
- TGI (U-251; read-out: pTGI): > 100000 nM
- Activity (HL-60 [1]): 55.5%
- GI50 (NCI-H226): 389 nM
- CC50 (NCI-H226; [8]): > 100000 nM
- TGI (NCI-H226; read-out: pTGI): > 100000 nM
- GI50 (786-0): 427 nM
- CC50 (786-0; [8]): > 100000 nM
- TGI (786-0; read-out: pTGI): > 100000 nM
- Activity (HL-60 [2]): 10.2%
- GI50 (NCI-H322M): > 100000 nM
- CC50 (NCI-H322M; [8]): > 100000 nM
- TGI (NCI-H322M; read-out: pTGI): > 100000 nM
- GI50 (DU-145): 302 nM
- CC50 (DU-145; [8]): > 100000 nM
- TGI (DU-145; read-out: pTGI): > 100000 nM
- GI50 (NCI-H460): 331 nM
- CC50 (NCI-H460; [8]): > 100000 nM
- TGI (NCI-H460; read-out: pTGI): > 100000 nM
- GI50 (K562): 282 nM
- CC50 (K562; [8]): > 100000 nM
- TGI (K562; read-out: pTGI): > 100000 nM
- Activity (HL-60 [3]): Dose-dependent effect
- GI50 (SK-OV-3): 347 nM
- CC50 (SK-OV-3; [8]): > 100000 nM
- TGI (SK-OV-3; read-out: pTGI): > 100000 nM
- GI50 (SF-295): 347 nM
- CC50 (SF-295; [8]): > 100000 nM
- TGI (SF-295; read-out: pTGI): > 100000 nM
- GI50 (OVCAR-8): 339 nM
- CC50 (OVCAR-8; [8]): > 100000 nM
- TGI (OVCAR-8; read-out: pTGI): > 100000 nM
- GI50 (SF-268): 513 nM
- CC50 (SF-268; [8]): > 100000 nM
- TGI (SF-268; read-out: pTGI): > 100000 nM
- Activity (HL-60 [4]): 36.2%
- Activity (HL-60 [5]): 44.3%
- GI50 [6]: 347 nM
- CC50 [6, 8]: > 100000 nM
- TGI ([6]; read-out: pTGI): > 100000 nM
- Activity (HL-60 [7]): Active
- GI50 (LOX IMVI): 646 nM
- CC50 (LOX IMVI; [8]): > 100000 nM
- TGI (LOX IMVI; read-out: pTGI): > 100000 nM
- GI50 (KM12): 263 nM
- CC50 (KM12; [8]): > 100000 nM
- TGI (KM12; read-out: pTGI): > 100000 nM
- GI50 (M14): 229 nM
- CC50 (M14; [8]): > 100000 nM
- TGI (M14; read-out: pTGI): > 100000 nM
- GI50 (ACHN): 759 nM
- CC50 (ACHN; [8]): > 100000 nM
- TGI (ACHN; read-out: pTGI): > 100000 nM
- GI50 (NCI-H522): 288 nM
- CC50 (NCI-H522; [8]): > 100000 nM
- TGI (NCI-H522; read-out: pTGI (converted)): 537 nM
- GI50 (CAKI-1): 1820 nM
- CC50 (CAKI-1; [8]): > 100000 nM
- TGI (CAKI-1; read-out: pTGI): > 100000 nM
- GI50 (UACC-62): 398 nM
- CC50 (UACC-62; [8]): > 100000 nM
- TGI (UACC-62; read-out: pTGI): > 100000 nM
- GI50 (MDA-MB-231): 501 nM
- CC50 (MDA-MB-231; [8]): > 100000 nM
- TGI (MDA-MB-231; read-out: pTGI): > 100000 nM
- GI50 (MCF7): 324 nM
- CC50 (MCF7; [8]): > 100000 nM
- TGI (MCF7; read-out: pTGI): > 100000 nM
- GI50 (T47D): 871 nM
- CC50 (T47D; [8]): > 100000 nM
- TGI (T47D; read-out: pTGI): > 100000 nM
